Test results reported in ChEMBL document CHEMBL2010803, “Novel NSAID 1-acyl-4-cycloalkyl/arylsemicarbazides and 1-acyl-5-benzyloxy/hydroxy carbamoylcarbazides as potential anticancer agents and antioxidants” (Eur J Med Chem, 2012).
Active and inactive are the calls of the source. The calls are words filed in the database; no cut-off is given here.

What was measured:
[1] = test system: HaCaT; experiment: Selectivity ratio of IC50 for human HaCaT cells to IC50 for human CEM cells
[2] = Antioxidant activity assessed as inhibition of AAPH-induced linoleic acid lipid peroxidation by measuring conjugated diene hydroperoxide level; format: functional; parameters: concentration or dose not given beside the values; details: dose or concentration not given here
How it was run: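 Linoleic acid sodium salt (10 μL of 16 mM) in 0.05 M phosphate buffer pH 7.4 at 37 °C. Oxidation started under air with 50 μL of 40 mM AAPH. Conjugated diene hydroperoxide formation followed as absorbance rise at 234 nm; control contains the same DMSO level. At least triplicate.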

[3] = test system: Glycine max; experiment: Inhibition of soybean LOX assessed as conversion of sodium linoleate to 13- hydroperoxylinoleic acid at 100 uM
[4] = test system: HaCaT; experiment: Selectivity ratio of IC50 for human HaCaT cells to IC50 for human HCT116 cells
[5] = test system: Vesicular stomatitis virus; experiment: Antiviral activity against Vesicular stomatitis virus infected in human cervix carcinoma cells assessed as inhibition of virus-induced cytopathic effect at 0.32 to 100 uM; format: functional, organism-based
How it was run: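 Confluent human cervix carcinoma (HeLa) cultures received 100 CCID50 of VSV together with the compound at 100, 40, 8, 1.6 or 0.32 μM. Cytopathicity was read at the point of full CPE in infected, untreated control wells.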

[6] = test system: NCI-H460; experiment: Selectivity ratio of IC50 for human HaCaT cells to IC50 for human NCI-H460 cells
[7] = Inhibition of soybean LOX assessed as conversion of sodium linoleate to 13- hydroperoxylinoleic acid; parameters: species or system Glycine max
[8] = test system: Human alphaherpesvirus 1; experiment: Antiviral activity against HSV1 KOS infected in human lung fibroblast assessed as inhibition of virus-induced cytopathic effect at 0.32 to 100 uM; format: functional, organism-based
How it was run: (§1)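 Confluent cell cultures were infected with 100 CCID50 of virus in the presence of test compound at 100, 40, 8, 1.6 and 0.32 μM. Cytopathic effect was scored once it was complete in untreated infected controls.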

[9] = test system: Influenza A virus; experiment: Antiviral activity against Influenza A virus H3N2 infected in MDCK cells assessed as inhibition of virus-induced cytopathic effect at 0.32 to 100 uM; format: functional, organism-based
How it was run: (§2)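 Confluent MDCK monolayers were infected in the presence of the compound at 100, 40, 8, 1.6 and 0.32 μM. Viral cytopathicity was scored once it was complete in untreated infected control cultures.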

[10] = test system: MCF7; experiment: Selectivity ratio of IC50 for human HaCaT cells to IC50 for human MCF7 cells
[11] = test system: HCT-116; experiment: Cytostatic activity against human HCT116 cells after 72 hrs by MTT assay; format: functional, cell-based; details: HCT-116, 72 h
How it was run: (§3)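 Monolayers in DMEM with 10% FBS, 2 mM L-glutamine and penicillin/streptomycin, 37 °C, 5% CO2. Seeded at 1–3 × 10^4 cells/ml, then compound added in tenfold dilutions (10⁻⁸–10⁻⁴ M) for 72 h. MTT read at 570 nm; percent growth taken against time-zero and untreated controls. IC50 by linear regression; quadruplicate, at least two experiments.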

[12] = test system: L1210; experiment: Selectivity ratio of IC50 for human HaCaT cells to IC50 for mouse L1210 cells
[13] = test system: MCF7; experiment: Cytostatic activity against human MCF7 cells after 72 hrs by MTT assay; format: functional, cell-based; details: MCF7, 72 h; how it was run: as §3
[14] = test system: Influenza A virus; experiment: Antiviral activity against Influenza A virus H1N1 infected in MDCK cells assessed as inhibition of virus-induced cytopathic effect at 0.32 to 100 uM; format: functional, organism-based; how it was run: as §2
[15] = test system: Human immunodeficiency virus 2; experiment: Antiviral activity against HIV2 ROD infected in human CEM cells assessed as inhibition of virus-induced CEM giant cell formation at 0.32 to 100 uM after 4 days; format: functional, organism-based; details: ISOLATE ROD, CCRF-CEM
How it was run: (§4)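 CEM cells (~3 × 10^5 cells/cm³) exposed to 100 CCID50/ml of virus and seeded into wells holding compound dilutions. Incubated 4 days at 37 °C, then giant cell formation examined microscopically.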

[16] = test system: HeLa; experiment: Cytostatic activity against human HeLa cells after 3 days by coulter counter analysis; format: functional, cell-based; details: 72 h
How it was run: (§5)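 300,000–500,000 cells/ml mixed 1:1 with compound dilutions and incubated at 37 °C for 2 days (L1210) or 3 days (CEM, HeLa). Cell number counted with a Coulter counter; HeLa trypsinized before counting.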

[17] = test system: Coxsackievirus B4; experiment: Antiviral activity against Coxsackievirus B4 infected in human cervix carcinoma cells assessed as inhibition of virus-induced cytopathic effect at 0.32 to 100 uM; format: functional, organism-based; how it was run: as §1
[18] = test system: Human immunodeficiency virus 1; experiment: Antiviral activity against HIV1 3B infected in human CEM cells assessed as inhibition of virus-induced CEM giant cell formation at 0.32 to 100 uM after 4 days; format: functional, organism-based; details: CCRF-CEM; how it was run: as §4
[19] = test system: Human respirovirus 3; experiment: Antiviral activity against Parainfluenza virus 3 infected in african green monkey Vero cells assessed as inhibition of virus-induced cytopathic effect at 0.32 to 100 uM; format: functional, organism-based; how it was run: as §1
[20] = test system: Radical scavenging activity; experiment: Antioxidant activity assessed as DPPH free radical scavenging activity at 100 uM after 20 mins by spectrophotometric analysis; format: functional
How it was run: (§6)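 0.05 mM DPPH in absolute ethanol mixed with an equal volume of compound in DMSO (final 100 μM). Shaken and left 20 or 60 min, then absorbance read at 517 nm and percent activity calculated. Three replicates, averaged.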

[21] = test system: Influenza B virus; experiment: Antiviral activity against Influenza B virus infected in MDCK cells assessed as inhibition of virus-induced cytopathic effect at 0.32 to 100 uM; format: functional, organism-based; how it was run: as §2
[22] = test system: Sindbis virus; experiment: Antiviral activity against Sindbis virus infected in african green monkey Vero cells assessed as inhibition of virus-induced cytopathic effect at 0.32 to 100 uM; format: functional, organism-based; how it was run: as §1
[23] = test system: L1210; experiment: Cytostatic activity against mouse L1210 cells after 2 days by coulter counter analysis; format: functional, cell-based; details: L1210, 48 h; how it was run: as §5
[24] = test system: HeLa; experiment: Selectivity ratio of IC50 for human HaCaT cells to IC50 for human HeLa cells
[25] = test system: Human alphaherpesvirus 2; experiment: Antiviral activity against HSV2 G infected in human lung fibroblast assessed as inhibition of virus-induced cytopathic effect at 0.32 to 100 uM; format: functional, organism-based; details: strain G; how it was run: as §1
[26] = test system: Respiratory syncytial virus; experiment: Antiviral activity against RSV infected in human cervix carcinoma cells assessed as inhibition of virus-induced cytopathic effect at 0.32 to 100 uM; format: functional, organism-based; how it was run: as §1
[27] = test system: Punta Toro virus; experiment: Antiviral activity against Punta Toro virus infected in african green monkey Vero cells assessed as inhibition of virus-induced cytopathic effect at 0.32 to 100 uM; format: functional, organism-based; how it was run: as §1
[28] = test system: Feline coronavirus; experiment: Antiviral activity against Feline coronavirus infected in feline CRFK cells assessed as inhibition of virus-induced cytopathic effect at 0.32 to 100 uM; format: functional, organism-based; how it was run: as §1
[29] = test system: Vesicular stomatitis virus; experiment: Antiviral activity against VSV infected in human lung fibroblast assessed as inhibition of virus-induced cytopathic effect at 0.32 to 100 uM; format: functional, organism-based
[30] = test system: Vaccinia virus; experiment: Antiviral activity against Vaccinia virus infected in human lung fibroblast assessed as inhibition of virus-induced cytopathic effect at 0.32 to 100 uM; format: functional, organism-based; details: Orthopoxvirus vaccinia
[31] = test system: HaCaT; experiment: Cytostatic activity against human HaCaT cells after 72 hrs by MTT assay; format: ADME, cell-based; how it was run: as §3
[32] = test system: Radical scavenging activity; experiment: Antioxidant activity assessed as DPPH free radical scavenging activity at 100 uM after 60 mins by spectrophotometric analysis; format: functional; how it was run: as §6
[33] = test system: Felid alphaherpesvirus 1; experiment: Antiviral activity against Feline herpesvirus infected in feline CRFK cells assessed as inhibition of virus-induced cytopathic effect at 0.32 to 100 uM; format: functional, organism-based; how it was run: as §1
[34] = test system: CCRF-CEM; experiment: Cytostatic activity against human CEM cells after 3 days by coulter counter analysis; format: functional, cell-based; details: 72 h; how it was run: as §5
[35] = test system: Mammalian orthoreovirus 1; experiment: Antiviral activity against Reovirus-1 infected in african green monkey Vero cells assessed as inhibition of virus-induced cytopathic effect at 0.32 to 100 uM; format: functional, organism-based; how it was run: as §1
[36] = test system: NCI-H460; experiment: Cytostatic activity against human NCI-H460 cells after 72 hrs by MTT assay; format: functional, cell-based; details: NCI-H460, 72 h; how it was run: as §3
[37] = test system: Coxsackievirus B4; experiment: Antiviral activity against Coxsackievirus B4 infected in african green monkey Vero cells assessed as inhibition of virus-induced cytopathic effect at 0.32 to 100 uM; format: functional, organism-based; how it was run: as §1

In the case of CC(C(=O)NNC(=O)NC(c1ccccc1)c1ccccc1)c1cccc(Cc2ccccc2)c1 (centres undefined), the “Ratio IC50” value [1] is reported as 2, the inhibition [2] is reported as 88% and the inhibition [3] is reported as 96%. For the same compound, the “Ratio IC50” value [4] was 2, the inhibition [5] was “inactive” and the “Ratio IC50” value [6] was 2. The IC50 [7] was 51.5 µM, the inhibition [8] was “inactive” and the inhibition [9] was “inactive”. For the same compound, the “Ratio IC50” value [10] was 2, the IC50 [11] was 8 µM and the “Ratio IC50” value [12] was 2. The IC50 [13] was 5 µM, the inhibition [14] was “inactive” and the inhibition [15] was “inactive”. For the same compound, the IC50 [16] was 5 µM, the inhibition [17] was “inactive” and the inhibition [18] was “inactive”. The inhibition [19] was “inactive”, the Activity [20] was 4% and the inhibition [21] was “inactive”. For the same compound, the inhibition [22] was “inactive”, the IC50 [23] was 19 µM and the “Ratio IC50” value [24] was 2. The inhibition [25] was “inactive”, the inhibition [26] was “inactive” and the inhibition [27] was “inactive”. For the same compound, the inhibition [28] was “inactive”, the inhibition [29] was “inactive” and the inhibition [30] was “inactive”. For the same compound, the IC50 [31] was 11 µM, the Activity [32] was 9% and the inhibition [33] was “inactive”. The IC50 [34] was 15 µM, the inhibition [35] was “inactive” and the IC50 [36] was 4 µM. For the same compound, the inhibition [37] was “inactive”.
In the case of CC(C(=O)NNC(=O)NCc1ccccc1)c1cccc(Oc2ccccc2)c1 (centres undefined), the inhibition [2] is reported as 11%, the inhibition [3] is reported as 68% and the inhibition [5] is reported as “inactive”. The IC50 [7] was 75 µM, the inhibition [8] was “inactive” and the inhibition [9] was “inactive”. For the same compound, the IC50 [11] was 27 µM, the IC50 [13] was 17 µM and the inhibition [14] was “inactive”. The inhibition [15] was “inactive”, the inhibition [17] was “inactive” and the inhibition [18] was “inactive”. The inhibition [19] was “inactive”, the Activity [20] was 22% and the inhibition [21] was “inactive”. The inhibition [22] was “inactive”, the IC50 [23] was 63 µM and the inhibition [25] was “inactive”. The inhibition [26] was “inactive”, the inhibition [27] was “inactive” and the inhibition [28] was “inactive”. The inhibition [29] was “inactive”, the inhibition [30] was “inactive” and the IC50 [31] was 46 µM. The Activity [32] was 24%, the inhibition [33] was “inactive” and the IC50 [34] was 72 µM. The inhibition [35] was “inactive”, the IC50 [36] was 19 µM and the inhibition [37] was “inactive”.
In the case of CC(C(=O)NNC(=O)NC(c1ccccc1)c1ccccc1)c1cccc(Oc2ccccc2)c1 (centres undefined), the “Ratio IC50” value [1] is reported as 2, the inhibition [2] is reported as 99% and the inhibition [3] is reported as 81%. The “Ratio IC50” value [4] was 2, the inhibition [5] was “inactive” and the “Ratio IC50” value [6] was 2. For the same compound, the IC50 [7] was 60 µM, the inhibition [8] was “inactive” and the inhibition [9] was “inactive”. For the same compound, the “Ratio IC50” value [10] was 2, the IC50 [11] was 5 µM and the “Ratio IC50” value [12] was 2. For the same compound, the IC50 [13] was 7 µM, the inhibition [14] was “inactive” and the inhibition [15] was “inactive”. The IC50 [16] was 5.7 µM, the inhibition [17] was “inactive” and the inhibition [18] was “inactive”. The inhibition [19] was “inactive”, the Activity [20] was 2% and the inhibition [21] was “inactive”. The inhibition [22] was “inactive”, the IC50 [23] was 15 µM and the “Ratio IC50” value [24] was 2. For the same compound, the inhibition [25] was “inactive”, the inhibition [26] was “inactive” and the inhibition [27] was “inactive”. The inhibition [28] was “inactive”, the inhibition [29] was “inactive” and the inhibition [30] was “inactive”. The IC50 [31] was 10 µM, the Activity [32] was 4% and the inhibition [33] was “inactive”. The IC50 [34] was 11 µM, the inhibition [35] was “inactive” and the IC50 [36] was 3 µM. For the same compound, the inhibition [37] was “inactive”.
